Results on 3 molecules are retold here after publication PMC3159870 (European journal of nuclear medicine and molecular imaging, 2010).

A word on the log D: it is the decadic logarithm of the distribution of all forms, ionised or not, between an organic phase and buffer at a given pH. For orientation: Ki means a measure of affinity in units of concentration, obtained from inhibition or displacement.

Data set [1] has as its system TSPO. Format: in vivo, human. The procedure, abridged:
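Eight healthy volunteers (2 women, 6 men; 32±11 y), each scanned once with each aryloxyanilide radioligand (18F: 170±26 MBq; 11C: 567±84 MBq; i.v. bolus). Dynamic PET on GE Advance. Radial arterial plasma parent separated by radio-HPLC gave the input function. VT fitted from the first 120 min, then divided by per-scan fP. Ten regions; mean ± SD; repeated-measures ANOVA.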

A short description of a further data set: plasma free fraction. It is filed as in vitro ADME, human. To be noted: eight subjects.
The nature of data set [2]: kinetics of radioligand in plasma and brain after bolus intravenous injection. It is filed as in vivo, human.
Data set [3] relates to TSPO. Kind of data set: in vivo affinity ratio from slope of regression of regional VT/fP. On the set-up: species or system human. Particulars: VT/fP values in ten brain regions.
Data set [4] relates to TSPO. Particulars: monkey brain; cited from earlier work.
The conditions of data set [5]: radiation exposure; cited from earlier work.
Data set [6] concerns TSPO. It is filed as binding, human. To be noted: membranes of white blood cells.
The conditions of data set [7]: octanol/phosphate buffer, pH 7.4; cited from earlier work.
In data set [8] the target is TSPO. Particulars: human brain tissue; cited from earlier work.
Data set [9] has as its system TSPO. Kind of data set: in vitro affinity for TSPO in human brain tissue. Format: binding. To be noted: PBR06 relative to PBR28.
[10] abbreviates: mean of ten brain regions, eight subjects, 120 min data.

Like-named read-outs stand apart in the source and are kept apart here.

`COc1ccc(OC)c(CN(C(=O)C[18F])c2ccccc2Oc2ccccc2)c1` [^18F-PBR06]: the VT with TSPO [1] (Anterior cingulate) came out at 2.05±0.42 ml × cm^−3; in the data set on TSPO [1] (Caudate), 1.72±0.28 ml × cm^−3; with TSPO [1] (Cerebellum), 2.26±0.61 ml × cm^−3; with TSPO [1] (Frontal cortex), 2.10±0.40 ml × cm^−3; in the data set on TSPO [1] (Medial temporal cortex), 2.05±0.46 ml × cm^−3; in the data set with TSPO [1] (Occipital cortex) it was 2.17±0.40 ml × cm^−3. Besides, the VT was determined as 2.10±0.39 ml × cm^−3 in the data set on TSPO [1] (Parietal cortex); 1.98±0.36 ml × cm^−3 with TSPO [1] (Putamen); 2.24±0.43 ml × cm^−3 in the data set on TSPO [1] (Temporal cortex); 2.37±0.44 ml × cm^−3 in the data set on TSPO [1] (Thalamus); 2.1±0.4 ml × cm^−3 with TSPO [1] (setting [10]). Also, the VT/fP in the data set on TSPO [1] (Anterior cingulate) stood at 97.7±21.5 ml × cm^−3; with TSPO [1] (Caudate), 83.2±20.3 ml × cm^−3; in the data set on TSPO [1] (Cerebellum), 108.0±33.4 ml × cm^−3; in the data set with TSPO [1] (Frontal cortex) it was 100.3±22.6 ml × cm^−3; in the data set on TSPO [1] (Medial temporal cortex) it was 97.7±22.8 ml × cm^−3; with TSPO [1] (Occipital cortex), 104.0±24.3 ml × cm^−3. For the same molecule, the VT/fP in the data set with TSPO [1] (Parietal cortex) is given as 100.3±20.4 ml × cm^−3; with TSPO [1] (Putamen), 94.8±21.2 ml × cm^−3; in the data set with TSPO [1] (Temporal cortex), 107.4±27.7 ml × cm^−3; in the data set with TSPO [1] (Thalamus), 113.6±25.7 ml × cm^−3; with TSPO [1] (setting [10]) it was 100.7±24.0 ml × cm^−3. Further, the “plasma free fraction (fP)” value in “plasma free fraction” is 2.2±0.6%. In addition, the “time of peak brain uptake of radioactivity” value in [2] (human brain, after injection) was no more than 5 min. Besides, in data set [2] (human plasma, after injection), the “time of peak plasma concentration of total parent radioligand” value is recorded as no more than 2 min. The “peak concentration of brain uptake” value in data set [2] (mean of ten regions in eight subjects) was 1.2 SUV. In addition, the “peak concentration of brain uptake, range” value in data set [2] (range, ten regions in eight subjects) is 1.0–1.6 SUV. Besides, the “95% confidence interval of slope (in vivo affinity ratio)” value in the data set with TSPO [3] is 0.89–1.84. Moreover, in the data set on TSPO [4], the “specific binding as part of total uptake” value is listed as “greater than 90%”. Further, the effective dose in data set [5] is 18.5 µSv/MBq.

Turning to `COc1ccccc1CN(C(C)=O)c1cnccc1Oc1ccccc1` [PBR28], the “fold lower affinity in non-binders than in the majority (90%) of the population” value with TSPO [6] is given as “about 50 fold”. Further, the “log D” value in data set [7] is on record as 3.0. In addition, the Ki on TSPO [8] was 2.5 nM.

With `COc1ccc(OC)c(CN(C(=O)CF)c2ccccc2Oc2ccccc2)c1` [PBR06], in the data set on TSPO [9], the “fold higher in vitro affinity than PBR28” value amounted to 2.5 fold. For the same molecule, the Ki at TSPO [8] was 1 nM.
